Published values pooled from the literature.
Each line is one published result; the experiments were not run side by side.
Target: Aurora kinase B (AURKB, Homo sapiens, UniProt Q96GD4)

Compound	observed	mode	technique	tested at	quantity	result
Cn1cc(-c2cccc(N3CCc4c(sc5c4CC(C)(C)C5)C3=O)c2CO)cc(Nc2ccncn2)c1=O	enzyme activity	inhibitor		1 µM	inhibition	6%
C#Cc1n[nH]c2c(-c3cn([C@@H](C)c4ccccn4)c(=O)[nH]c3=O)cc(F)cc12	enzyme activity	inhibitor		0.1 µM	inhibition	4.9%
Nc1ncc(-c2nc(N3CCOCC3)nc(N3CCOCC3)n2)c(C(F)F)n1	binding		competition with immobilised ligand	10 µM	remaining binding	91%
COc1ncccc1-c1cnn2ccc(N3CCN(C(=O)OC(C)C)CC3)nc12	binding		competition with immobilised ligand	1 µM	remaining binding	58%
CC(C)(C)c1cc(C=C(C#N)C#N)cc(Br)c1O	enzyme activity	inhibitor		0.5 µM	remaining activity	97.1%
N#CC1(c2ccccn2)CCN(Cc2cc(C(=O)O)c(=O)n3ccccc23)CC1	cell-free assay		competition with immobilised ligand	1 µM	remaining binding	76%
O=c1[nH]c2ccccc2n1C1CCN(Cc2ccc(-c3[nH]c4cc5ncnc5cc4nc3-c3ccccc3)cc2)CC1	enzyme activity			0.5 µM	remaining activity	98.7%
C#Cc1n[nH]c2c(-c3cn([C@@H](C)c4ccccc4)c(=O)[nH]c3=O)cc(F)cc12	enzyme activity	inhibitor		0.1 µM	inhibition	0.1%
Cn1cncc1[C@](O)(COc1ccc(C#N)cc1-c1ccc(OC(F)(F)F)cc1)c1ccc(C#N)cc1	cell-free assay		competition with immobilised ligand	1 µM	remaining binding	100%
